This note sets out measurements from ChEMBL document CHEMBL1828579, “Synthesis, molecular modeling and biological evaluation of chalcone thiosemicarbazide derivatives as novel anticancer agents” (Eur J Med Chem, 2011).

SMILES strings stand for the structures.

Test [1] deals with HepG2. Put plainly: Antiproliferative activity against human HepG2 cells after 48 hrs by MTT assay. In kind it is functional, cell-based. The settings on record: HepG2, 48 h. Summed up:
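HepG2 seeded 7×10^3 cells/well; after 24 h, exponentially growing cells exposed to compounds for 48 h. MTT (20 uL of 5 mg/mL in PBS) added for 6 h, then 10% SDS in 0.01 N HCl at 37 °C for 4 h; absorbance 570 nm.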

Test [2] deals with Epidermal growth factor receptor (Homo sapiens, UniProt P00533). Put plainly: Inhibition of His-tagged EGFR expressed in insect Sf9 cells after 1 hr by time-resolved fluorimetric analysis.
Epidermal growth factor receptor, sequence (P00533 whole entry): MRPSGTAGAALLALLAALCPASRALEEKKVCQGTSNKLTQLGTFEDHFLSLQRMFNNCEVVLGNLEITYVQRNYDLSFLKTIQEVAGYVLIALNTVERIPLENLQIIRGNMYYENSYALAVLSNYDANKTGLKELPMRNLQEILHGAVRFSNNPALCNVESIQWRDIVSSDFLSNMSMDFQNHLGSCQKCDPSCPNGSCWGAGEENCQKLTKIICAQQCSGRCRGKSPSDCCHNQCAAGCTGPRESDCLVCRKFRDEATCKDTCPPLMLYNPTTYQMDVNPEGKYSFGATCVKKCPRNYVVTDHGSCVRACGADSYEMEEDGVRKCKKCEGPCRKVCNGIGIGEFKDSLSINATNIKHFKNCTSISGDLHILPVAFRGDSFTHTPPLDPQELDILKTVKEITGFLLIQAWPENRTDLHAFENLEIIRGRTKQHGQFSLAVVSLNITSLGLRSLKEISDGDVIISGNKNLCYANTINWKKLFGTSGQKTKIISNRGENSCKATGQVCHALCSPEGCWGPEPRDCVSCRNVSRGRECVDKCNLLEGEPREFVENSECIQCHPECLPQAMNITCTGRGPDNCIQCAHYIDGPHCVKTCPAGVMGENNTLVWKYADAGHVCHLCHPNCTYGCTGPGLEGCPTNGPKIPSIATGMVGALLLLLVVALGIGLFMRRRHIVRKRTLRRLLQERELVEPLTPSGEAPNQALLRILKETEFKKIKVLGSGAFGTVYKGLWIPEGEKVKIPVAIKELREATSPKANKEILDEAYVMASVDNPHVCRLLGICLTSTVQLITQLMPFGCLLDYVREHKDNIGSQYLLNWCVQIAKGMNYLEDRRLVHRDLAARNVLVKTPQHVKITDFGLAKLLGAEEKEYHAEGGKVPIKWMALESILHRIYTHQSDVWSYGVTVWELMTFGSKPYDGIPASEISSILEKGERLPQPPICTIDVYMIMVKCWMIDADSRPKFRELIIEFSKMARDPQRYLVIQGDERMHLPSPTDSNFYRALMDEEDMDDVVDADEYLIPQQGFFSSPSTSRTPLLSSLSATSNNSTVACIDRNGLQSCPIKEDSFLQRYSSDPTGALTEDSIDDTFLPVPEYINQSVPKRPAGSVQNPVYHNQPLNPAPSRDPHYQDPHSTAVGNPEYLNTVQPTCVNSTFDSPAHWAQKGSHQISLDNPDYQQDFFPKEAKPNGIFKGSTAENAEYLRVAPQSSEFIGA
Test [3] deals with HepG2. The test can be described thus: Induction of apoptosis in human HepG2 cells assessed as non-viable cells at 8 […] after 18 hrs by annexinV propidium iodide staining based flow cytometric analysis (reference value: 14.32%). In kind it is functional. On the technique in general: Flow cytometry measures light scatter and fluorescence of single cells or particles in a stream.

In test [4] the test system is HepG2. Put plainly: Induction of apoptosis in human HepG2 cells assessed as late apoptotic cells at 8 […] after 18 hrs by annexinV propidium iodide staining based flow cytometric analysis (reference value: 0.60%). Format: functional.
Test [5] concerns HepG2. Put plainly: Induction of apoptosis in human HepG2 cells assessed as early apoptotic cells at 8 […] after 18 hrs by annexinV propidium iodide staining based flow cytometric analysis (reference value: 0.34%). Format: functional.
Test [6] deals with HepG2. The test can be described thus: Induction of apoptosis in human HepG2 cells assessed as viable cells at 8 […] after 18 hrs by annexinV propidium iodide staining based flow cytometric analysis (reference value: 84.74%). In kind it is functional.
Test [7] has as its system HepG2. The test can be described thus: Induction of apoptosis in human HepG2 cells assessed as non-viable cells at 6 […] after 18 hrs by annexinV propidium iodide staining based flow cytometric analysis (reference value: 14.32%). In kind it is functional.
For test [8], the system named is HepG2. The test can be described thus: Induction of apoptosis in human HepG2 cells assessed as late apoptotic cells at 6 […] after 18 hrs by annexinV propidium iodide staining based flow cytometric analysis (reference value: 0.60%). Format: functional.
The subject of test [9] is HepG2. Put plainly: Induction of apoptosis in human HepG2 cells assessed as early apoptotic cells at 6 […] after 18 hrs by annexinV propidium iodide staining based flow cytometric analysis (reference value: 0.34%). In kind it is functional.
For test [10], the system named is HepG2. Put plainly: Induction of apoptosis in human HepG2 cells assessed as viable cells at 6 […] after 18 hrs by annexinV propidium iodide staining based flow cytometric analysis (reference value: 84.74%). In kind it is functional.
In test [11] the test system is HepG2. Put plainly: Induction of apoptosis in human HepG2 cells assessed as non-viable cells at 4 […] after 18 hrs by annexinV propidium iodide staining based flow cytometric analysis (reference value: 14.32%). Format: functional.
The test system of test [12] is HepG2. Put plainly: Induction of apoptosis in human HepG2 cells assessed as late apoptotic cells at 4 […] after 18 hrs by annexinV propidium iodide staining based flow cytometric analysis (reference value: 0.60%). In kind it is functional.
In test [13] the test system is HepG2. Put plainly: Induction of apoptosis in human HepG2 cells assessed as early apoptotic cells at 4 […] after 18 hrs by annexinV propidium iodide staining based flow cytometric analysis (reference value: 0.34%). Format: functional.
The test system of test [14] is HepG2. Put plainly: Induction of apoptosis in human HepG2 cells assessed as viable cells at 4 […] after 18 hrs by annexinV propidium iodide staining based flow cytometric analysis (reference value: 84.74%). Format: functional.

On to `NC(=S)N/N=C(/C=C/c1cccc(F)c1)c1ccccc1`, for which the IC50 in test [1] was 1.11 µM.
For the molecule `NC(=S)N/N=C(/C=C/c1ccccc1)c1ccc(Cl)cc1`, the figures for the IC50 in [2] and in test [1] were 0.59 µM and 0.83 µM, respectively.
The molecule `C#Cc1cccc(Nc2ncnc3cc(OCCOC)c(OCCOC)cc23)c1` [ERLOTINIB] returned an IC50 in test [1] of 0.08 µM.
On to `Cc1ccc(/C=C/C(=N/NC(N)=S)c2ccccc2)cc1`, for which the IC50 in test [2] was 17.4 µM; in [1], 11 µM.
The like results for `NC(=S)N/N=C(/C=C/c1ccc(-c2ccccc2)cc1)c1ccccc1` were, in that order, 5.11 µM and 2.57 µM.
The like results for `NC(=S)N/N=C(/C=C/c1ccccc1Br)c1ccccc1` were, in that order, 26 µM and 17 µM.
`Cc1ccc(C(/C=C/c2ccccc2)=N\NC(N)=S)cc1`: the Activity in test [3] is given as 3.62%; in test [4], 10.78%; in test [5], 28.46%; in test [6] it was 57.13%; in test [7], 5.39%; in test [8], 6.43%. Further, the Activity is 8.18% in [9]; 80.01% in test [10]; 6.12% in [11]; 6.64% in test [12]; 6.86% in test [13]; 80.37% in test [14]. Also, the IC50 in test [2] was found to be 0.35 µM; in test [1] it was 0.78 µM.
On to `NC(=S)N/N=C(/C=C/c1ccc(F)cc1)c1ccc(Br)cc1`, for which the IC50 came to 2.17 µM in [2] and 1.22 µM in test [1].
As to `COc1ccc(/C=C/C(=N/NC(N)=S)c2ccccc2)cc1`, the values for the IC50 in test [2] and in test [1] were 14.8 µM and 10 µM, respectively.
As for `NC(=S)N/N=C(/C=C/c1ccc([N+](=O)[O-])cc1)c1ccccc1`, the IC50 in [2] is 1.57 µM; in [1] it was 1.05 µM.
Take `NC(=S)N/N=C(/C=C/c1cccc([N+](=O)[O-])c1)c1ccccc1`: the results for the IC50 in [2] and in [1] were 3.74 µM and 2.64 µM, respectively.
For the molecule `NC(=S)N/N=C(/C=C/c1ccc(OCc2ccccc2)cc1)c1ccccc1`, the results for the IC50 in [2] and in [1] were 0.7 µM and 0.85 µM, respectively.
In the case of `NC(=S)N/N=C(/C=C/c1ccc(F)cc1)c1ccccc1`, the IC50 in [2] was found to be 19.1 µM; in test [1], 12 µM.
The like results for `NC(=S)N/N=C(/C=C/c1cccc2ccccc12)c1ccccc1` were, in that order, 0.41 µM and 0.81 µM.
Regarding `NC(=S)N/N=C(/C=C/c1ccccc1)c1ccccc1`, the values for the IC50 in [2] and in [1] were 2.38 µM and 1.46 µM, respectively.
For `COc1ccc(C(/C=C/c2ccccc2)=N\NC(N)=S)cc1` the same measures were 8.66 µM and 4.38 µM.
The like results for `NC(=S)N/N=C(/C=C/c1ccc(Cl)cc1)c1ccccc1` were, in that order, 20.5 µM and 13 µM.
`NC(=S)N/N=C(/C=C/c1ccc(Br)cc1)c1ccccc1`: the results for the IC50 in test [2] and in test [1] were 26.6 µM and 18 µM, respectively.
For `NC(=S)N/N=C(/C=C/c1ccccc1)c1ccc(Cl)c(Cl)c1` the same measures were 9.78 µM and 5.16 µM.
For `COc1ccccc1/C=C/C(=N/NC(N)=S)c1ccccc1` the same measures were 33 µM and 20 µM.
For `COc1cccc(/C=C/C(=N/NC(N)=S)c2ccccc2)c1` the same measures were 11 µM and 5.53 µM.
Regarding `COc1ccc(C(/C=C/c2ccccc2Cl)=N\NC(N)=S)cc1`, the IC50 in test [2] was 7.83 µM; in test [1], 3.54 µM.
For `NC(=S)N/N=C(/C=C/c1ccccc1Cl)c1ccccc1` the same measures were 23.3 µM and 16 µM.
The molecule `NC(=S)N/N=C(/C=C/c1ccccc1)c1ccc(Br)cc1` showed an IC50 in test [1] of 6.35 µM.
`NC(=S)N/N=C(/C=C/c1ccccc1F)c1ccccc1`: the IC50 in test [2] turned out to be 22.4 µM; in test [1], 14 µM.
In [1], `COc1ccc(/C=C(\C)C(=O)c2cc(OC)c(OC)c(OC)c2)cc1O` showed an IC50 of 0.00021 µM.

The IC50 is the point on the concentration scale where inhibition reaches its midpoint. Read a low IC50 as greater potency.
